High-throughput results as filed in PubChem.
F508del corr: CFTR F508del correction in bronchial cells | activity (quench increase), % at 7.58 µM | AID 720511 | CFBE cells, YFP halide quenching; stimulated with forskolin plus potentiator P3; % fluorescence drop versus neutral controls | 350,000 compounds, 0.36% hits;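 active means mean added fluorescence quench of at least 8% versus neutral control, with both replicates also reaching 8%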;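 further: cells transiently co-express mutant CFTR-F508del with the halide-sensitive YFP; corrector assay measuring rescue of mutant channel to the surface after 24 h compound exposure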
FGF22 binding-1: FGF22 (human) thermal shift binding | Q9HCT0 | recombinant FGF22 thermal shift, SYPRO orange fluorescence; percent of sucrose octasulfate shift, DMSO zero | activity (Tm shift, normalised), % at 9.99 µM | 340,000 compounds, 1.5% hits | AID 651658;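 active means mean Tm shift, scaled 0 neutral to 100 positive control, at about 1.3% or above, every replicate too, limit read from the data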
E-selectin induc: induces E-selectin expression in human endothelial cells; HUVEC E-selectin immunofluorescence imaging; normalized: neutral wells 0, TNF-alpha wells 100; P16581; 260,000 compounds, 0.37% hits; AID 686992; activation, % at 7.58 µM;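 active means mean E-selectin-positive cell signal at least 10% of the positive control, reached in at least 60% of replicates, without over 20% cell loss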
Target sequence (P16581 whole entry, looked up): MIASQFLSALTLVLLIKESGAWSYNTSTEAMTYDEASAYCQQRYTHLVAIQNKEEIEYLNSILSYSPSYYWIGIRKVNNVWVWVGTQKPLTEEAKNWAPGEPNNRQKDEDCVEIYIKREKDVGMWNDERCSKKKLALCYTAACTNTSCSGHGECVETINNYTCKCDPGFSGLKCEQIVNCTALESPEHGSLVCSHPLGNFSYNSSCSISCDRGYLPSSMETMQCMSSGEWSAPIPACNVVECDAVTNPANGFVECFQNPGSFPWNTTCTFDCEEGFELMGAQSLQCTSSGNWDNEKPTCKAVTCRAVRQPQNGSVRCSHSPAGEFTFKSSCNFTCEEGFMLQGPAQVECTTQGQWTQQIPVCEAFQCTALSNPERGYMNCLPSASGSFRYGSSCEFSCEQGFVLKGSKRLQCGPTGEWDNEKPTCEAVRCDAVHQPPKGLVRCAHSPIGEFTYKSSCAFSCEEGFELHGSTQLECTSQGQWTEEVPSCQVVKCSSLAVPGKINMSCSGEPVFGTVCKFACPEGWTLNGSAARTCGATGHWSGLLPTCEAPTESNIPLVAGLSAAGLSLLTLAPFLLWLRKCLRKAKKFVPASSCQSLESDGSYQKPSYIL
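Read-out basis: % PE-positive cells; Test system: HUVEC primary endothelial cells; Technique: immunofluorescence imaging; Dosing: single-point compound dose.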
S100A4 MyoIIA: S100A4-myosin IIA interaction inhibition | S100A4/TAMRA-MyoIIA peptide fluorescence polarization | inhibition, % at 10.7 µM | 360,000 compounds, 0.14% hits | AID 652163;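 active means mean inhibition of at least 70% across replicates, with every replicate also reaching that level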
Target sequence (P26447 whole entry, looked up): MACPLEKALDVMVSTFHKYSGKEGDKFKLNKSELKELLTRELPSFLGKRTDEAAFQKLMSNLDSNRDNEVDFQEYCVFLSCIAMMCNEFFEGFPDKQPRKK
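Compound dosing: one dose per compound; test system: human S100A4 monomer with TAMRA-labelled myosin IIA peptide; probe or stimulus: TAMRA-labelled myosin IIA heavy-chain peptide probe, 5 nM; medium: HEPES buffer with Ca2+, pH 7.2; schedule: 5 min incubation before reading; benchmarks: neutral control DMSO, positive control TFP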
Env fusion inh: inhibitors of HIV Env-mediated cell fusion; AID 651610; inhibition, % at 12.3 µM; 360,000 compounds, 1.1% hits; HeLa-JRFL Env/CEM21 cell fusion, luciferase;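 active means mean replicate inhibition score of at least 50 and every replicate individually at or above 50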;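 further: 0% = plate neutral controls and 100% = maraviroc near 300 nM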
FGF22 binding-2: binders of human FGF22 by thermal shift; shares compounds with FGF22 binding-1; recombinant FGF22 thermal shift, SYPRO orange fluorescence; thermal shift activity, °C (ΔTm) at 38 µM; 1,000 compounds, 2% hits; AID 720646;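 active means fitted rise in melting shift crosses a set limit at or below the top valid dose tested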
FGF22 TSA DP: binders of human FGF22 by thermal shift. shares compounds with FGF22 binding-1. Thermal shift assay, SYPRO orange, melting temperature shift. Tm shift (activity), % at 38 µM. 50 tested, under 10 active;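 active means compounds whose fitted dose curve of melting temperature shift rises past a set threshold within the tested doses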
SYPRO no-protein: shows thermal shift signal without protein, FGF22 counter-screen. shares compounds with FGF22 binding-1. compound-only SYPRO orange thermal shift counter-screen, no protein. AC50, µM (titrated, usually from 38 µM). 1,000 compounds, 2% hits. AID 743019;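 active means rising signal whose fitted curve reaches the 0.54 level within the top valid dose, showing a melting point, actives reach about 13 µM in these data; inactive means the rest, including activity in the opposite direction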; further: value is where the raw curve crosses a fixed level and not half-maximal
Starred values were filed as active, the others as inactive; i = inactive; nt = no result given; [ ] = remark or other dose. A selection: hits, their analogues and other compounds. The true share with any hit is near 2.7%.

SMILES	F508del corr	FGF22 binding-1	E-selectin induc	S100A4 MyoIIA	Env fusion inh	FGF22 binding-2	SYPRO no-protein	others
CC(C)C#Cc1cnc2c(c1)C(=O)N([C@@H](C)CO)C[C@@H](C)[C@@H](CN(C)C(=O)c1cnccn1)O2	2	1.6*	0	-2	-4[16.7 µM]	-0.002[42 µM]	i
O=C(N/N=C/c1c[nH]c2ccc(Br)cc12)c1ccc2c(c1)OCO2	3	2.5*	3	1	-29	0.077	i
C[C@@H]1CN([C@H](C)CO)C(=O)c2cc(NC(=O)Cc3cn(C)c4ccccc34)ccc2O[C@@H]1CN(C)S(=O)(=O)c1ccccc1	1	25*	nt	4	-11[16.7 µM]	0.16	i
CSc1nc(-c2ccccc2)c(C#N)c(=O)[nH]1	-1	nt	0	-1	-1	nt	nt
O=C(N[C@@H]1C=C[C@H](CC(=O)N2CCCCC2)O[C@@H]1CO)c1cccc(F)c1	0	1.3*	1	33	2[16.7 µM]	-0.043	i
CN(C)CC(=O)Nc1ccc2c(c1)[C@H]1C[C@H](CC(=O)N3CCc4ccccc4C3)O[C@@H](CO)[C@H]1O2	1	0	-1	4	0[16.7 µM]	nt	nt
CC(C)COC(=O)N(C)C[C@@H]1OCc2ccccc2-c2c(n(C)c3ccccc23)C(=O)N([C@@H](C)CO)C[C@@H]1C	0	0	0	8	47[16.7 µM]	nt	nt
N#CCc1nn(-c2ccccc2)c2ncnc(N)c12	2	1.5*	nt	2	-70	-0.003	i
COc1ccccc1-c1ccc2n(c1=O)C[C@@H]1[C@@H](CO)[C@H](C(=O)NC3CCC3)N(C(=O)NC(C)C)[C@H]21	-1	15*	0	-4	nt	0.026	i
Cc1cc(C(=O)Nc2cccc3c2O[C@H](CN(C)S(=O)(=O)c2c(C)noc2C)[C@H](C)CN([C@@H](C)CO)C3=O)n(C)n1	1	0	0	4	nt	nt	nt
N#C[C@@H]1[C@@H](c2ccc(C3=CCCCC3)cc2)[C@H](CO)N1S(=O)(=O)c1ccccc1	1	1.3*	0	3	nt	-0.2	i
CC(=O)c1cccc(NC(=O)C2CCCN2S(=O)(=O)c2cccs2)c1 (stereo not given)	-1	17*	0	-1	-24	-0.082	i
COc1ccc(NC(=O)CN2CCN(c3ccccc3)CC2)cc1	1	42	nt	2	2	nt	nt
O=C(COC(=O)CSc1ccc([N+](=O)[O-])cc1)NCCC1=CCCCC1	3	5.5*	-2	7	nt	0.16	i
C[C@H]1CN([C@@H](C)CO)C(=O)Cc2cc(NC(=O)Cc3ccccc3)ccc2O[C@@H]1CN(C)S(=O)(=O)c1ccc(F)cc1	-3	0	0	-2	nt	nt	nt
CCOC(=O)C(NC(=O)c1ccccc1)(OCc1ccccc1)C(F)(F)F (stereo not given)	1	0	-1	3	1	nt	nt
COc1ccc(CCN2C(=O)c3ccccc3C2c2nnnn2-c2c(C)cccc2C)cc1OC (stereo not given)	-2	0	2	-5	45	nt	nt
O=C(Nc1ccc(S(=O)(=O)N2CCCC2)cc1)c1cccs1	-4	2.1*	2	-2	-2	-0.65	i	FGF22 TSA DP=0
O=C(c1ccc2c3c(cccc13)CC2)C1CCCN(Cc2ccncc2)C1 (stereo not given)	-2	0	0	-1	20	nt	nt
CCCC(=O)Nc1ccc2c(c1)OC[C@H](C)N(Cc1nccs1)C[C@@H](C)[C@H](OC)CN(C)C2=O	-2	nt	1	nt	nt	nt	nt
O=C1CN(Cc2ccccc2)C[C@H]2[C@H](c3ccc(Br)cc3)[C@@H](CO)N12	0	1	0	-3	nt	nt	nt
C/C=C/c1ccc2c(c1)[C@H]1[C@H](CCN1C(=O)c1ccc3c(c1)OCO3)[C@H](CO)N2	1	nt	0	-11	nt	nt	nt
Cc1nn(-c2cc(N3CCCCCC3)ccc2[N+](=O)[O-])c(=O)c2ccccc12	nt	nt	nt	nt	-82	nt	nt
Cc1nc2ccccc2c2oc(C(=O)NCc3ccc4c(c3)OCO4)cc12	1	11*	0	-5	88*	-4.6[19.5 µM]	6.3µM*
O=c1c(-c2ccc(O)cc2)coc2cc(O)cc(O)c12	3	0	nt	-6	nt	nt	nt
SMILES	F508del corr	FGF22 binding-1	E-selectin induc	S100A4 MyoIIA	Env fusion inh	FGF22 binding-2	SYPRO no-protein	others
O=C(COc1ccccc1)N/N=C/c1ccc([N+](=O)[O-])o1	-2	0	nt	2	-12	nt	nt
NNC(=O)CN1C(=O)C2(OCCO2)c2ccccc21	1	30*	-1	8	-2	0.05	i
Oc1ccc(-c2cnc3ccccc3n2)cc1	1	25*	0	-4	-88	0.009	i
COC(=O)[C@H](CC(C)C)NC(=O)Nc1cccc(Br)c1	2	0	nt	-4	-23	nt	nt
COc1ccc(S(=O)(=O)N(C)C[C@H]2Oc3ccc(NC(=O)CCN4CCOCC4)cc3CC(=O)N([C@@H](C)CO)C[C@H]2C)cc1	0	0	-8	-5	-20[16.7 µM]	nt	nt
CO[C@H]1CN(C)C(=O)c2ccc(NC(=O)c3ccc(F)cc3)cc2OC[C@H](C)N(C(=O)CN(C)C)C[C@@H]1C	1	nt	0	nt	nt	nt	nt
O=C(Nc1ccccc1)O/N=C/c1ccc(F)cc1	-8	1.4*	nt	2	-112	-0.08	i
COc1ccc(/C=N/Nc2cc(C)nc3ccccc23)cc1	-1	0	1	-8	2	nt	nt
CCn1c(SCC(=O)Nc2cc(C)on2)nc2c([nH]c3ccccc32)c1=O	0	0	0	2	nt	nt	nt
COc1ccc(-c2ccc([C@H]3[C@@H](CO)N4CCCCN(C(=O)c5ccc6c(c5)OCO6)C[C@H]34)cc2)cc1	-5	1.3*	0	-4	nt	0.02	i
COc1ccc(-c2csc(C(C)(O)c3cccc(OC)c3)n2)cc1 (stereo not given)	1	0	-1	-1	22	nt	nt
CO[C@@H]1CN(C)C(=O)c2ccc(NS(=O)(=O)c3cccc(F)c3)cc2OC[C@H](C)NC[C@H]1C	2	0	1	6	-2[16.7 µM]	nt	nt
CC(=O)c1c(C)nc(-c2ccc(OCC(=O)Nc3cccc(C)c3C)cc2)n1O	5	2.2*	1	4	-10	-0.018	i
Cc1ccc(C(=O)Nc2ccc(C(F)(F)F)n(C)c2=O)cc1	3	nt	nt	-3	-53	nt	nt
CCCNC(=O)N1CCC2(CC1)CN(Cc1ccc(F)cc1)[C@@H](CO)c1[nH]c3cc(OC)ccc3c12	1	0	-1	-7	nt	nt	nt
